Measurements as given in ChEMBL document CHEMBL5058577, “EUbOPEN Chemogenomics Library 2 (Multiplex)” (2022).

System: U2OS
Experiment: Multiplex assay against U2OS
Type: toxicity, cell-based
Conditions: human
Procedure, shortened: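 On a CQ1 microscope at 37°C and 5% CO2, live cells were imaged after compound addition. They had been stained at seeding with Hoechst33342, BioTracker Green Microtubule Cytoskeleton Dye, MitoTracker Red and Annexin V Alexa Fluor 680. CellPathfinder machine-learning gating assigned cells to Hoechst high-intensity objects or normal cells, normal cells to healthy, pyknosed or fragmented nuclei, and pyknosed cells to mitotic or apoptotic. Tubulin, mitochondrial-mass and membrane-permeability phenotypes are per cents of healthy-nucleus cells.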

[1] = 12 h, 1 µM, compound concentration 1 uM, replicate 1
[2] = 12 h, 1 µM, compound concentration 1 uM, replicate 2
[3] = 12 h, 10 µM, compound concentration 10 uM, replicate 1
[4] = 12 h, 10 µM, compound concentration 10 uM, replicate 2
[5] = 24 h, 1 µM, compound concentration 1 uM, replicate 1
[6] = 24 h, 1 µM, compound concentration 1 uM, replicate 2
[7] = 24 h, 10 µM, compound concentration 10 uM, replicate 1
[8] = 24 h, 10 µM, compound concentration 10 uM, replicate 2
[9] = 48 h, 1 µM, compound concentration 1 uM, replicate 1
[10] = 48 h, 1 µM, compound concentration 1 uM, replicate 2
[11] = 48 h, 10 µM, compound concentration 10 uM, replicate 1
[12] = 48 h, 10 µM, compound concentration 10 uM, replicate 2

## CCCn1c(=O)c2[nH]c(C3CCCC3)nc2n(CCC)c1=O [1,3-DIPROPYL-8-CYCLOPENTYLXANTHINE [DPCPX]]
[1]
  Population Apoptotic (%): 87%
  Population Fragmented Nuclei (%): 25%
  Population Healthy Nuclei (%): 64%
  Population Hoechst High Intensity Objects (%): 1%
  Population Membrane Permeable-Phenotype (%): 1%
  Population Mitochondria Different-Phenotype (%): 3%
  Population Mitotic Cells (%): 12%
  Population Normal (%): 98%
  Population Pyknosed Nuclei (%): 9%
  Population Tubulin-Different-Phenotype (%): 1%
  Total Cell Count: 250
[2]
  Population Apoptotic (%): 93%
  Population Fragmented Nuclei (%): 15%
  Population Healthy Nuclei (%): 72%
  Population Hoechst High Intensity Objects (%): 0%
  Population Membrane Permeable-Phenotype (%): 7%
  Population Mitochondria Different-Phenotype (%): 4%
  Population Mitotic Cells (%): 6%
  Population Normal (%): 100%
  Population Pyknosed Nuclei (%): 12%
  Population Tubulin-Different-Phenotype (%): 5%
  Total Cell Count: 125
[3]
  Population Apoptotic (%): 68%
  Population Fragmented Nuclei (%): 30%
  Population Healthy Nuclei (%): 60%
  Population Hoechst High Intensity Objects (%): 2%
  Population Membrane Permeable-Phenotype (%): 5%
  Population Mitochondria Different-Phenotype (%): 1%
  Population Mitotic Cells (%): 31%
  Population Normal (%): 97%
  Population Pyknosed Nuclei (%): 9%
  Population Tubulin-Different-Phenotype (%): 3%
  Total Cell Count: 206
[4]
  Population Apoptotic (%): 100%
  Population Fragmented Nuclei (%): 21%
  Population Healthy Nuclei (%): 69%
  Population Hoechst High Intensity Objects (%): 3%
  Population Membrane Permeable-Phenotype (%): 6%
  Population Mitochondria Different-Phenotype (%): 9%
  Population Mitotic Cells (%): 0%
  Population Normal (%): 96%
  Population Pyknosed Nuclei (%): 8%
  Total Cell Count: 96
[5]
  Population Apoptotic (%): 83%
  Population Fragmented Nuclei (%): 24%
  Population Healthy Nuclei (%): 68%
  Population Hoechst High Intensity Objects (%): 3%
  Population Membrane Permeable-Phenotype (%): 5%
  Population Mitochondria Different-Phenotype (%): 3%
  Population Mitotic Cells (%): 16%
  Population Normal (%): 96%
  Population Pyknosed Nuclei (%): 7%
  Population Tubulin-Different-Phenotype (%): 4%
  Total Cell Count: 261
[6]
  Population Apoptotic (%): 87%
  Population Fragmented Nuclei (%): 13%
  Population Healthy Nuclei (%): 74%
  Population Hoechst High Intensity Objects (%): 2%
  Population Membrane Permeable-Phenotype (%): 8%
  Population Mitotic Cells (%): 12%
  Population Normal (%): 97%
  Population Pyknosed Nuclei (%): 11%
  Total Cell Count: 138
[7]
  Population Apoptotic (%): 89%
  Population Fragmented Nuclei (%): 27%
  Population Healthy Nuclei (%): 64%
  Population Hoechst High Intensity Objects (%): 2%
  Population Membrane Permeable-Phenotype (%): 7%
  Population Mitochondria Different-Phenotype (%): 0%
  Population Mitotic Cells (%): 10%
  Population Normal (%): 97%
  Population Pyknosed Nuclei (%): 8%
  Population Tubulin-Different-Phenotype (%): 0%
  Total Cell Count: 234
[8]
  Population Apoptotic (%): 100%
  Population Fragmented Nuclei (%): 21%
  Population Healthy Nuclei (%): 71%
  Population Hoechst High Intensity Objects (%): 4%
  Population Membrane Permeable-Phenotype (%): 3%
  Population Mitochondria Different-Phenotype (%): 3%
  Population Mitotic Cells (%): 0%
  Population Normal (%): 95%
  Population Pyknosed Nuclei (%): 6%
  Total Cell Count: 120
[9]
  Population Apoptotic (%): 86%
  Population Fragmented Nuclei (%): 20%
  Population Healthy Nuclei (%): 69%
  Population Hoechst High Intensity Objects (%): 1%
  Population Membrane Permeable-Phenotype (%): 3%
  Population Mitochondria Different-Phenotype (%): 1%
  Population Mitotic Cells (%): 13%
  Population Normal (%): 98%
  Population Pyknosed Nuclei (%): 10%
  Population Tubulin-Different-Phenotype (%): 2%
  Total Cell Count: 364
[10]
  Population Apoptotic (%): 92%
  Population Fragmented Nuclei (%): 17%
  Population Hoechst High Intensity Objects (%): 2%
  Population Membrane Permeable-Phenotype (%): 8%
  Population Mitochondria Different-Phenotype (%): 4%
  Population Mitotic Cells (%): 8%
  Population Normal (%): 97%
  Population Pyknosed Nuclei (%): 13%
  Population Tubulin-Different-Phenotype (%): 3%
  Total Cell Count: 196
[11]
  Population Apoptotic (%): 77%
  Population Fragmented Nuclei (%): 24%
  Population Healthy Nuclei (%): 62%
  Population Hoechst High Intensity Objects (%): 2%
  Population Membrane Permeable-Phenotype (%): 4%
  Population Mitochondria Different-Phenotype (%): 1%
  Population Mitotic Cells (%): 22%
  Population Normal (%): 97%
  Population Pyknosed Nuclei (%): 12%
  Population Tubulin-Different-Phenotype (%): 3%
  Total Cell Count: 322
[12]
  Population Apoptotic (%): 100%
  Population Fragmented Nuclei (%): 19%
  Population Healthy Nuclei (%): 73%
  Population Hoechst High Intensity Objects (%): 3%
  Population Membrane Permeable-Phenotype (%): 5%
  Population Mitochondria Different-Phenotype (%): 3%
  Population Mitotic Cells (%): 0%
  Population Normal (%): 96%
  Population Pyknosed Nuclei (%): 6%
  Population Tubulin-Different-Phenotype (%): 0%
  Total Cell Count: 165
